Results as given in ChEMBL document CHEMBL5252523, “Searching for New Leads for Tuberculosis: Design, Synthesis, and Biological Evaluation of Novel 2-Quinolin-4-yloxyacetamides” (J Med Chem, 2016).
≈ marks a conversion by molar mass, not a printed value.

Assays:
[1] = Microsomal stability in human liver microsomes assessed as half life at 0.5 uM preincubated followed by NADPH addition and measured upto 30 mins by LC-MS/MS analysis; type: ADME, Microsome
[2] = Stability of compound in CD1 mouse blood assessed as half life at 0.5 uM incubated upto 240 mins by LC-MS/MS analysis; type: ADME, tissue-based
In short: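 Fresh CD1 mouse whole blood collected in EDTA tubes and spiked with compound. Three 300 μl aliquots were incubated at 37 °C. Supernatants were analysed by LC-MS/MS; analyte/internal standard ratios were normalised to time zero as % remaining, and half-life was taken from ln plots of % remaining.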

[3] = target: Voltage-gated inwardly rectifying potassium channel KCNH2 (Homo sapiens, UniProt Q12809); assay: Inhibition of human ERG; type: toxicity
[4] = system: Mycobacterium tuberculosis; assay: Antimycobacterial activity against Mycobacterium tuberculosis H37Rv ATCC 25618 assessed as inhibition of microbial growth incubated for 6 days by resazurin based assay; type: functional; conditions: H37Rv ATCC 25618, 144 h, time 6 day
In short: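 Ten two-fold dilutions made in neat DMSO, tested in Middlebrook 7H9 with the H37Rv inoculum. Controls: isoniazid from 4 μg/ml as positive control; rifampicin 1 μM as no-growth control. Plates sat sealed at 37 °C without shaking for 6 days.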

[5] = Microsomal stability in mouse liver microsomes assessed as half life at 0.5 uM preincubated followed by NADPH addition and measured upto 30 mins by LC-MS/MS analysis; type: ADME, Microsome
[6] = Artificial membrane permeability of the compound incubated for 3 hrs by HPLC analysis; type: ADME; conditions: PAMPA, read-out: permeability
[7] = system: Mycobacterium tuberculosis; assay: Antimycobacterial activity against Mycobacterium tuberculosis H37Rv ATCC 25618 expressing pATB45luc infected in PMA-stimulated human THP-1 cells assessed as inhibition of intracellular bacterial growth incubated for 4 days by BrightGlo luciferase assay; type: functional, organism-based; conditions: H37Rv ATCC 25618, THP-1, 96 h; for IC90: time 4 day
In short: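 THP-1 cells grown in RPMI-1640 with 10% FBS, 1 mM pyruvate and 2 mM L-glutamine. Cells were PMA-differentiated (40 ng/ml) while infected with single-cell Mtb H37Rv-pATB45luc at MOI 1:1 for 4 h at 37 °C in a roller bottle, then washed four times. About 10000 cells/well were added onto pre-dispensed compound (max DMSO 0.5%) and incubated 4 days at 37 °C. Luciferase luminescence was read; IC50/IC90 came from nonlinear regression of dose-response curves.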

[8] = Chromatographic hydrophobicity index, log D of the compound in phosphate buffer at pH 7.4 by UV-HPLC analysis; type: physicochemical
[9] = Kinetic aqueous solubility of compound in phosphate buffer at pH 7.4 incubated for 1 hrs by CLND assay; type: physicochemical; conditions: read-out: Kinetic_solubility
[10] = Cytotoxicity against human HepG2 cells assessed as cell growth inhibition incubated for 48 hrs by CellTiter-Glo reagent based analysis; type: toxicity
In short: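 HepG2 cells kept in Eagle's MEM with 10% heat-inactivated FBS, 1% NEAA and penicillin/streptomycin, seeded at ~3000 cells/well onto pre-dispensed compound. Incubation was 48 h at 37 °C, 5% CO2. Plates were equilibrated to room temperature, CellTiter-Glo was added, and ATP luminescence was read after 10 min as the viability read-out.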

Sequence of Voltage-gated inwardly rectifying potassium channel KCNH2 (Q12809 whole entry): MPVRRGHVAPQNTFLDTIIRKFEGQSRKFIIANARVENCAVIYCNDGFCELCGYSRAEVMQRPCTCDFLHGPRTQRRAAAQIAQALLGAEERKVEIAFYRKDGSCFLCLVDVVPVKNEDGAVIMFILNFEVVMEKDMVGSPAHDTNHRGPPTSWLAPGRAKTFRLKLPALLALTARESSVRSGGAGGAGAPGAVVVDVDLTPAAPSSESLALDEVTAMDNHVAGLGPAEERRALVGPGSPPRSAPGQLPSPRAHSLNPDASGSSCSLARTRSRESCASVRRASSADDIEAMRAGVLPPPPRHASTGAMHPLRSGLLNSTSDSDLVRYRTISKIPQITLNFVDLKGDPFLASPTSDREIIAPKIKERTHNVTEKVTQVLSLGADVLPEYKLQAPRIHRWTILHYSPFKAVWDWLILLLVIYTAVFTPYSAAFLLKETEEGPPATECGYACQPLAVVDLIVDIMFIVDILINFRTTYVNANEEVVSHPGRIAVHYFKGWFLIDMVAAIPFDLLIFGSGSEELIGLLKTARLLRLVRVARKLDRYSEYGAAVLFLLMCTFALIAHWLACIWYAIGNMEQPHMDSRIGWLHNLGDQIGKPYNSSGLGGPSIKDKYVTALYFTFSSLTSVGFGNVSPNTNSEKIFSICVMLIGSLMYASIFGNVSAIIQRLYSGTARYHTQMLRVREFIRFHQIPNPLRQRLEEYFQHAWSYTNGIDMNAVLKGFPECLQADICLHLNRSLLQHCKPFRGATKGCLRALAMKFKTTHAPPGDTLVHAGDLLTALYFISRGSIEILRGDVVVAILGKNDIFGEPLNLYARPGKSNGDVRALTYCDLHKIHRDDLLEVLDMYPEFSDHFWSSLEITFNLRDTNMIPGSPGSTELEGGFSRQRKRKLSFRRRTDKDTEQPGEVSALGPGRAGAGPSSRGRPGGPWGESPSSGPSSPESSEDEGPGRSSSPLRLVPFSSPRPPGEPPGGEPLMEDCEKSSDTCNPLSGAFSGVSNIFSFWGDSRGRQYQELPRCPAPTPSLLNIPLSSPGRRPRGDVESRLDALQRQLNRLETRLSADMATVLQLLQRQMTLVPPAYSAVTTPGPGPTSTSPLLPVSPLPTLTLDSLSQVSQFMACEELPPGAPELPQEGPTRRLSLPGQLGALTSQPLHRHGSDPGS

Row | SMILES | half-life at 0.5 µM [1] [min] | half-life at 0.5 µM [2] [min] | IC50 [3] [µM] | MIC [4] [µM] | half-life at 0.5 µM [5] [min] | Papp at 3 h [6] [×10⁻⁶ cm/s] | IC50 [7] [µM] | IC90 [7] [µM] | chromatographic logD [8] | solubility kinetic at 1 h [9] [µM] | IC50 at 48 h [10] [µM]
1 | COc1ccc2nc(C)cc(OCC(=O)Nc3cc(C)cc(C)c3)c2c1 | > 30 | < 5 | > 50.1 | 1.9 | < 5 | 18 | 0.05 | 0.2 | 5.64 | 26 (≈ 9.11 µg/mL) | 
2 | COc1ccc2nc(C)cc(OCC(=O)Nc3ccccc3OC)c2c1 | 16 |  |  | 1.4 | < 3 |  | 0.5 | 1.58 | 4.68 |  | > 100
3 | COc1ccc2nc(C)cc(OCC(=O)Nc3ccc(Cl)cc3)c2c1 |  |  | 5.01 | 3 |  |  | 0.16 | 0.5 | 5.15 | 9 (≈ 3.21 µg/mL) | > 100
4 | COc1ccc(NC(=O)COc2cc(C)nc3ccc(OC)cc23)cc1 |  |  | 6.31 | 0.6 |  | 42 | 0.03 | 0.25 | 4.22 | 108 (≈ 38.1 µg/mL) | > 100
5 | COc1ccc2nc(C)cc(OCC(=O)Nc3cccc(C)c3)c2c1 | 23 | < 5 |  | 2 | < 5 | 35.5 |  |  | 4.83 | 193 (≈ 64.9 µg/mL) | 39.8
6 | COc1ccc2nc(C)cc(OCC(=O)NC3CONC3=O)c2c1 (stereo not drawn) |  |  |  | > 125 |  | < 1 |  |  | 0.79 | ≥ 166 | > 100
7 | COc1ccc2nc(C)cc(OCC(=O)Nc3cc(C)c(F)c(C)c3)c2c1 | > 30 | < 5 | > 50.1 | 2 | < 5 | 21 | 0.08 | 0.25 | 5.5 | 31.5 (≈ 11.6 µg/mL) | > 100
8 | COc1ccc2nc(C)cc(OCC(=O)Nc3nc(C)c(C)s3)c2c1 |  |  |  | 62 |  | 44 |  |  | 4.24 | 31.5 (≈ 11.3 µg/mL) | > 100
9 | COc1ccc2nc(C)cc(OCC(=O)NNC(=O)c3ccncc3)c2c1 |  |  |  | 62 |  | 3.3 |  |  | 1.48 | ≥ 375 | > 100
10 | COc1ccc2nc(C)cc(OCC(=O)Nc3cc(F)cc(F)c3)c2c1 |  |  |  | 3 |  |  | 0.4 | 2.51 | 5.13 | 13 (≈ 4.66 µg/mL) | > 100
11 | COc1ccc2nc(C)cc(OCC(=O)Nc3nccs3)c2c1 |  |  |  | > 250 |  | 112 |  |  | 3.2 | 54 (≈ 17.8 µg/mL) | > 100
12 | COc1ccc2nc(C)cc(OCC(=O)Nc3ccc(S(=O)(=O)Nc4cc(C)on4)cc3)c2c1 |  |  |  | 125 |  | 1.5 |  |  | 2.2 | ≥ 381 | > 100
13 | COc1ccc2nc(C)cc(OCC(=O)N(C)c3cc(C)cc(C)c3)c2c1 |  |  |  | 109 |  | 30 |  |  | 5.47 | 373 (≈ 136 µg/mL) | 50.1
14 | COc1ccc2nc(C)cc(OCC(=O)Nc3ccncn3)c2c1 |  |  |  | > 250 |  | 52.5 |  |  | 2.53 | 27.5 (≈ 8.92 µg/mL) | > 100
15 | COc1ccc2nc(C)cc(OCC(=O)Nc3ccc(F)cc3)c2c1 |  |  |  | 12 |  | 23 |  |  | 4.49 | 104 (≈ 35.4 µg/mL) | 63.1
16 | COc1ccc2nc(C)cc(OCC(=O)Nc3ccc(Cl)cc3Cl)c2c1 |  |  |  | 2 |  |  | 0.79 | > 50 | 6.4 | 20.5 (≈ 8.02 µg/mL) | > 100
17 | COc1ccc2nc(C)cc(OCC(=O)Nc3cc(C)ccc3OC)c2c1 |  |  | 5.01 | 2.5 |  |  | 0.16 | 0.63 | 5.65 | 9.5 (≈ 3.48 µg/mL) | > 100
18 | COc1ccc2nc(C)cc(OCC(=O)Nc3noc(C)c3C)c2c1 |  |  |  | 187 |  | 62.5 |  |  | 3.3 | 196 (≈ 66.7 µg/mL) | > 100
19 | COc1ccc2nc(C)cc(OCC(=O)Nc3cc(C)nc(C)n3)c2c1 |  |  |  | > 250 |  | 1.2 |  |  | 3.24 | 5 (≈ 1.76 µg/mL) | > 100
20 | Cc1cc(C)cc(NC(=O)COc2cc(C)nc3ccc(C)cc23)c1 | > 30 | < 5 |  | 3.9 | < 5 | 52 |  |  | 5.95 | 83 (≈ 27.8 µg/mL) | 15.8
21 | COc1ccc2nc(C)cc(OCC(=O)Nc3ccccn3)c2c1 |  |  |  | 15.7 |  | 48 |  |  | 3.49 | 29 (≈ 9.38 µg/mL) | > 100
22 | COc1ccc2nc(C)cc(OCC(=O)Nc3cccnc3)c2c1 |  |  |  | 62.5 |  | 33 |  |  | 2.46 | 32 (≈ 10.3 µg/mL) | > 100
23 | COc1ccc2nc(C)cc(OCC(=O)Nc3cc(C)ccc3C)c2c1 | 24 | < 5 |  | 8 | < 5 | 81 |  |  | 5.05 | 45.5 (≈ 15.9 µg/mL) | > 100
24 | COc1ccc2nc(C)cc(OCC(=O)Nc3ccncc3)c2c1 |  |  |  | > 250 |  | 56 |  |  | 2.5 | 91.5 (≈ 29.6 µg/mL) | > 100
25 | Cc1ncc2n1-c1ccc(Cl)cc1C(c1ccccc1F)=NC2 [MIDAZOLAM] | 9 |  |  |  | < 5 |  |  |  |  |  | 
